High-throughput results deposited in PubChem BioAssay by several laboratories.
Only some compounds are listed: those with a hit (about 0.57% of all), similar ones and a draw of the others.
Arr AP2 block: human beta-arrestin and AP2 interaction inhibition. 340,000 compounds, 0.31% hits. AID 504490. inhibition, % at 10 µM. FITC-arrestin peptide / GST-AP2 beads, flow cytometry; AP2 beta2 appendage carries R879A mutation;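 active = inhibition above a set limit, near 3 SD of compounds lacking own fluorescence, cut at about 54% in these data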;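 also: plate controls were DMSO wells for no effect and 5 µM unlabelled arrestin peptide for full effect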
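Material – GST-tagged AP2 beta2-adaptin appendage (R879A) on 4 µm glutathione beads · Probe or stimulus – fluorescein-tagged arrestin peptide at 50 nM final · Timing – 12 min plus 1 h, RT · Detection – bead flow cytometry, FITC channel · Read-out basis – inhibition as reduced fluorescein signal on beads, percent · Medium – PBS plus Tween 20 (0.05%) and BSA (0.1%)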
VLA-4 inh: inhibition in a human VLA-4 binding assay | AID 2557 | inhibition, % (about 7 µM as worked out from the volumes in the protocol) | 330,000 compounds, 0.2% hits | P13612 | VLA-4 expressing cells, ligand binding flow cytometry; in the data active = inhibition above about 50%
JMJD2C inh: human JMJD2C demethylase inhibition | GST-JMJD2C(1-420) H3K9me3 demethylation, DELFIA europium | 330,000 compounds, 0.069% hits | inhibition, % at 2.35 µM | Q9H3R0;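 active = more than half of a compound's replicate wells show inhibition beyond 50%, single wells judged on their own value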;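 also: signal counts dimethyl H3K9 product captured on neutravidin plate; 0% = median of DMSO wells and 100% = 0.3 times that DMSO median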
p-CIP stab down: compounds decreasing mouse p/CIP protein stability | Q05BA5 | F442A p/CIP-EGFP cells, EGFP fluorescence, 16 h | decrease of EGFP signal, % at 10 µM | 290,000 compounds, 0.01% hits;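 active = EGFP signal decrease of at least 30% at 10 µM or well 3 SD below plate mean, unless failing retest; inactive = the rest, including hits failing retest or dose response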
VLA-4 allo CP: confirmation of allosteric modulators of human VLA-4 integrin. shares compounds with VLA-4 inh. U937 cells, HUTS-21 LIBS mAb binding, flow cytometry; LDV ligand present at threefold Kd. inhibition, % at 6.7 µM. 1,300 compounds, 2% hits. AID 2813; in the data active = inhibition above about 40%;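 also: 0% = ligand without compound and 100% = no ligand background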
An asterisk follows results filed as active; i = inactive; x = no result shown; ! = not active in a repeat.

SMILES	Arr AP2 block	VLA-4 inh	JMJD2C inh	p-CIP stab down	VLA-4 allo CP
COc1ccc(CNC(=O)C2CCN(c3nnc(N4CCCC4=O)s3)CC2)cc1	-5.9	-10.2	-3.6	-3.5	x
O=C(Cn1cnc(S(=O)(=O)N2CCCC2)c1)Nc1ccccc1	50.9	7.8	5.2	-10.1	x
COc1ccc(OCCN2CCOCC2)cc1	-13.9	8.1	-2.1	-2.5	x
O=C(Oc1ccc(OC(=O)N2CCCCC2)cc1)N1CCCCC1	x	7.1	10.6	3.9	x
O=C(Nc1nnc(-c2ccncc2)o1)C1CCCCC1	18.9	4.8	-3.7	4.2	x
O=c1c2[nH]c3cccc(Cl)c3c2ncn1CCN1CCCCC1	11.6	-1.1	17.1	-16.6	5.1
CCOC(=O)N1CCC(N2Cc3cccc(C(=O)NCc4ccc(C)cc4)c3C2=O)CC1	11.6	50.1*	-10.3	-1.6	13.5
COc1ccccc1-n1cnc2c(c1=O)c1nc3ccccc3nc1n2-c1ccc(C)cc1	3.2	-5.4	6.4	9.6	x
COc1ccccc1-c1nnc(NC(=O)c2ccc(S(=O)(=O)N3CCCC3)cc2)o1	-6.3	-10.2	-5.0	-13.8	x
Cc1ccc(O)c([C@H](CCN(C(C)C)C(C)C)c2ccccc2)c1	-2.8	53.3*!	-35.7	-6.0	-9.5
COc1ccc(OC)c(Nc2nc(-c3cccs3)cs2)c1	-0.8	-0.8	50.9*	13.7	x
Cc1nc(NC(=O)c2ccc(-c3cc4ccccc4oc3=O)cc2)ccc1Br	11.3	43.3	7.1	-9.0	6.2
CC(OC(=O)c1ccc(O)cc1)C(=O)Nc1cc(C(F)(F)F)ccc1Cl (stereo not drawn)	3.1	3.5	1.7	-4.8	-8.6
O=C(CNc1ccccc1)NN=C1CCCC1	18.6	-1.9	-28.1	-9.9	x
COc1ccc(NS(=O)(=O)c2ccc(C(=O)NCC3(N4CCOCC4)CCCCC3)cc2)cc1	-7.8	9.6	-2.9	x	x
COc1ccc(-c2nn(-c3ccccc3)cc2C(=O)O)cc1	-5.7	-9.8	-8.8	-12.8	x
COCCCn1[nH]c2c3c(ccc2c1=O)C(=O)c1ccccc1C3=O	5.5	91.6*	3.3	-4.3	-1.4
O=C(CC(=O)Nc1ccccc1C(F)(F)F)Nc1ccccc1C(F)(F)F	2.5	12.4	-1.7	-15.3	x
C=CCn1c(C)nnc1SCC(=O)c1[nH]c(C)c(C(C)=O)c1C	-2.6	2.7	1.1	13.4	x
CCOC(=O)C(=Cc1ccc(Br)cc1)C(=O)OCC	-12.2	0.1	-2.0	1.6	x
COc1cccc(-c2sc3ccccc3c2-c2ccc(OCCN3CCCC3)cc2)c1	-1.4	63.8*	-3.8	x	38.1
O=C(Cn1c(=O)oc2cc(S(=O)(=O)N3CCCCCC3)ccc21)NC1CCCCCCC1	8.4	-7.4	6.2	3.8	x
CCN1CCN(CCCNC(=O)C2CCN(c3nnc(-n4cccc4)s3)CC2)CC1	40.0	2.1	3.0	6.4	x
COc1cc(-c2cc(C(=O)N3CCN(c4ccccn4)CC3)c3ccccc3n2)cc(OC)c1OC	2.9	-6.1	136.8	x	-5.5
COc1ccc(NC(=O)CSC2CCCCC2)cc1	-7.6	5.8	-1.0	-16.8	x
SMILES	Arr AP2 block	VLA-4 inh	JMJD2C inh	p-CIP stab down	VLA-4 allo CP
Clc1ccc2c(N/N=C/c3ccc(Br)cc3)ccnc2c1	-5.7	50.8*	-78.9	-11.1	12.3
CC(=O)Nc1ccc(S(=O)(=O)Nc2nc3ccccc3nc2Nc2ccccc2)cc1	4.6	-4.0	-0.1	-8.2	x
CCCCc1c(O)nc(SCC(=O)c2ccccc2)[nH]c1=O	11.0	-0.8	2.1	-5.3	x
COc1ccc(-c2cc(=O)c3ccccc3s2)cc1	20.2	19.7	4.1	-9.5	x
CCC(=O)c1cn(CC(=O)Nc2c(C)cccc2C)c2ccccc12	-2.1	13.6	-12.1	-6.0	7.4
O=C(NCc1ccccc1F)C1CCN(C(=O)c2sccc2-n2cccc2)CC1	-2.4	111.3*	-2.7	-7.8	8.6
CCc1cc(=O)[nH]c(-n2[nH]c(-c3ccccc3)cc2=O)n1	-17.4	-8.6	-20.1	6.4	3.7
COC(=O)c1ccc(C2CC(=O)Nc3cc(OC)c(OC)c(OC)c32)cc1 (stereo not drawn)	20.2	1.1	-25.2	-14.6	-10.2
Cc1ccc(S(=O)(=O)CCC(=O)OCc2ccc(Cl)c(Cl)c2)cc1	4.7	-13.4	-6.7	-11.8	x
S=C(Nc1ccc(Cl)cc1)Nc1cccc2cnccc12	12.3	-14.7	-4.3	-0.9	x
CCC(=O)NC(=S)Nc1ccccc1C(=O)NC1CCCCC1	-1.5	44.2	-6.0	1.6	7.0
CC[C@H](CO)NCCN[C@H](CC)CO	0.5	-8.4	-5.0	-12.0	x
O=C(CCNC(=O)c1ccccc1)Nc1ccc(F)c(Cl)c1	3.0	54.1*	-1.1	-1.4	13.7
O=C(Nc1ccc(C(F)(F)F)cc1)c1ccc2nc[nH]c2c1	-7.5	9.7	-5.9	-3.8	x
CC(=O)c1cnc(N(C)C)s1	9.5	12.7	-3.9	-0.8	x
O=C(CSC(=S)N1CCCC1)c1cc(Br)cc(Br)c1O	x	-24.8	57.8*	14.1	x
Cc1cc(Cl)ccc1Oc1ccc(C(N)=O)cc1[N+](=O)[O-]	-7.4	6.8	-4.1	6.5	x
Cc1cc(C)nc(NC(=O)c2cccc(Cl)c2)n1	-2.0	52.6*	-30.5	11.0	-2.1
COc1cccc(-c2sc3ccc(OC)cc3c2-c2ccc(C(N)=O)cc2)c1	x	26.4	2.5	x	x
CN(C)c1ccc(N/C=C/C(=O)c2ccc(F)cc2)cc1	19.1	-5.1	-18.6	-12.7	x
NC1=NC(=O)/C(=C\c2cccs2)S1	4.0	7.7	-26.6	-13.7	x
CCC(CO)NCCNC(CC)CO (stereo not drawn)	20.1	50.2*	-0.9	-5.8	2.6
CCOc1c(OC)cccc1C1CC(=O)Nc2cc(OC)c(OC)cc21 (stereo not drawn)	4.3	-13.9	-11.7	-5.1	0.0
Cc1cc(C(=O)N2CCN(C(=O)c3ccco3)CC2)ccc1[N+](=O)[O-]	16.3	51.0*	4.7	0.3	6.4
COc1cc2c(c(OC)c1)C(c1ccncc1)CC(=O)N2 (stereo not drawn)	0.8	34.0	1.6	-4.9	x
COc1ccc(NC(=O)Cn2cc(C(C)=O)c3ccccc32)cc1	8.7	6.7	-1.3	-30.5	3.5
COc1ccc(-c2nnc3ccc(SCC(=O)NCc4ccco4)nn23)cc1OC	1.8	9.8	7.4	-14.9	0.7
